In ChEMBL document CHEMBL4842325, “Lanosterol 14α-demethylase (CYP51)/histone deacetylase (HDAC) dual inhibitors for treatment of Candida tropicalis and Cryptococcus neoformans infections” (Eur J Med Chem, 2021):
Values after ≈ are worked out from the molar mass of the structure shown. Active and inactive are the calls of the source. No cut-off for these calls is given here.

Tests used:
Candida albicans [1] = assay: Antifungal activity against fluconazole-sensitive Candida albicans 9770 assessed as inhibition of fungal growth; assay type: functional
Candida tropicalis [2] = assay: microbe, parasite or virus in culture; assay type: functional; conditions: 5008, time 48 hrs
Candida albicans [3] = assay: microbe, parasite or virus in culture; assay type: functional; conditions: 4108
Cryptococcus neoformans [4] = assay: microbe, parasite or virus in culture; assay type: functional; conditions: H99, time 72 hrs
Candida albicans [5] = assay: Antifungal activity against fluconazole-sensitive Candida albicans 10061 assessed as inhibition of fungal growth; assay type: functional
Candida albicans [6] = assay: microbe, parasite or virus in culture; assay type: functional; conditions: 0304103
Candida albicans [7] = assay: microbe, parasite or virus in culture; assay type: functional; conditions: 7781
Candida tropicalis [8] = assay: microbe, parasite or virus in culture; assay type: functional; conditions: 3890, time 48 hrs
Candida albicans [9] = assay: Antifungal activity against fluconazole-sensitive Candida albicans SC5314 assessed as inhibition of fungal growth; assay type: functional
[10] = Inhibition of HDAC in Candida tropicalis 5008 using Boc-Lys(Ac)-AMC as substrate preincubated with protoplast for 12 hrs followed by incubation with substrate for 6 hrs by fluorimetric assay
Outline: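 Whole-cell assay on C. tropicalis 5008, 100 mg wet weight of exponential-phase cells. Cell wall removed with snailase to give protoplasts, which were dispersed in PBS. Protoplasts incubated with compound at 35 °C for 12 h. Boc-Lys(Ac)-AMC then added to a final 30 µM and incubated 37 °C for 6 h. Stop solution added, 37 °C for 2 h. Fluorescence read at Ex 360/Em 460 nm and converted to HDAC inhibition rate.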

Candida tropicalis [11] = assay: Antifungal activity against Candida tropicalis 5008 assessed as inhibition of fungal filamentation by measuring reduction in hyphae formation at 8 ug/ml incubated for 7 hrs by cell inverted imaging microscopic analysis; assay type: functional, organism-based; conditions: dose 8.0 µg/ml
Outline: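 C. tropicalis 5008 grown to exponential phase in YEPD, diluted to 1 × 10⁵ CFU/mL in spider medium and dosed at several concentrations, with an untreated group for comparison. Incubated 37 °C for 7 h. Cell morphology recorded on a live-cell inverted microscope.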

Cryptococcus neoformans [12] = assay: Downregulation of CAP10 gene expression in Cryptococcus neoformans H99 at 2 ug/ml measured after 24 hrs by qRT-PCR analysis; assay type: functional; conditions: dose 2.0 µg/ml
Outline: (§1)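 Exponential-phase C. neoformans H99 inoculated into 50 mL YPD with compound. Incubated 35 °C for 24 h, then cultures ground in liquid nitrogen for RNA isolation. Transcript levels of capsule-associated genes quantified by RT-qPCR. Three independent experiments, mean ± SD, t-test.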

Candida tropicalis [13] = assay: Downregulation of MDR1 mRNA expression in Candida tropicalis 5008 at 4 ug/ml measured after 24 hrs by qRT-PCR analysis; assay type: functional; conditions: dose 4.0 µg/ml
Outline: (§2)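 Exponential-phase C. tropicalis 5008 inoculated into 10 mL YPD with compound at several concentrations, DMSO as blank control. Incubated 35 °C for 24 h. Total RNA isolated on columns and reverse-transcribed. Real-time RT-PCR with ACT1 as internal control. Mean of 3 independent assays ± SD.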

Cryptococcus neoformans [14] = assay: Antifungal activity against fluconazole-sensitive Cryptococcus neoformans H99 assessed as inhibition of cell proliferation at 2 to 8 ug/ml measured for 48 hrs by time growth curve assay; assay type: functional, organism-based; conditions: dose 2-8 µg/ml
Outline: (§3)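 Exponential-phase cells from YEPD resuspended in 3 mL fresh RPMI 1640 at 1 × 10⁵ cells/mL (C. tropicalis 5008) or 1 × 10⁶ cells/mL (C. neoformans H99). Compound at several concentrations; cultures shaken at 240 rpm, 30 °C. Growth read as OD₆₃₀ at 0, 6, 12, 24, 36 and 48 h. Done in triplicate.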

Cryptococcus neoformans [15] = assay: Antifungal activity against Cryptococcus neoformans H99 infected in ICR mouse model assessed as reduction in fungal burden in brain at 20 mg/kg, po administered once a day for 5 days; assay type: functional, organism-based; conditions: time 5.0 day
Outline: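 Immunosuppression by intraperitoneal cyclophosphamide 24 h before infection. Infected on day 0 by intravenous 2 × 10⁵ CFU C. neoformans H99. Oral treatment once daily for 5 consecutive days, starting 24 h post infection; saline group as blank. Brains taken on day 6 and homogenized, dilutions plated on SDA at 35 °C for 48 h. Colonies counted for burden; groups compared by ANOVA.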

Cryptococcus neoformans [16] = assay: Inhibition of biofilm formation in Cryptococcus neoformans H99 at 8 ug/ml incubated for 24 hrs by XTT reduction assay; assay type: functional, organism-based; conditions: dose 8.0 µg/ml
Cryptococcus neoformans [17] = assay: Downregulation of CAP59 gene expression in Cryptococcus neoformans H99 at 2 ug/ml measured after 24 hrs by qRT-PCR analysis; assay type: functional; conditions: dose 2.0 µg/ml; outline: as §1
Candida tropicalis [18] = assay: Downregulation of ERG11 mRNA expression in Candida tropicalis 5008 at 4 ug/ml measured after 24 hrs by qRT-PCR analysis; assay type: functional; conditions: dose 4.0 µg/ml; outline: as §2
Candida tropicalis [19] = assay: Antifungal activity against fluconazole-resistant Candida tropicalis 5008 assessed as inhibition of cell proliferation at 32 ug/ml measured for 48 hrs by time growth curve assay; assay type: functional, organism-based; conditions: dose 32.0 µg/ml; outline: as §3
Cryptococcus neoformans [20] = assay: Inhibition of capsule formation in Cryptococcus neoformans H99 assessed as reduction in capsule size at 50 ug/ml incubated for 24 hrs by laser scanning confocal microscopic analysis; assay type: functional; conditions: dose 50.0 µg/ml
Outline: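 Exponential-phase C. neoformans H99 from YEPD resuspended in PBS at 1 × 10⁷ cells/mL. Suspension placed in wells with FBS plus DMEM and compound at several concentrations; untreated group as control. Kept 24 h at 37 °C under 10% CO₂. Cells mixed with India ink and imaged by confocal microscopy at 63×, 10 random fields. Whole-cell and cell-body diameters measured to derive capsule size.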

Candida tropicalis [21] = assay: Downregulation of CDR1 mRNA expression in Candida tropicalis 5008 at 4 ug/ml measured after 24 hrs by qRT-PCR analysis; assay type: functional; conditions: dose 4.0 µg/ml; outline: as §2

SMILES	MIC80 (Candida albicans [1]) [µg/mL]	MIC80 (Candida tropicalis [2]) [µg/mL]	MIC80 (Candida albicans [3]) [µg/mL]	MIC80 (Cryptococcus neoformans [4]) [µg/mL]	MIC80 (Candida albicans [5]) [µg/mL]	MIC80 (Candida albicans [6]) [µg/mL]	MIC80 (Candida albicans [7]) [µg/mL]	MIC80 (Candida tropicalis [8]) [µg/mL]	MIC80 (Candida albicans [9]) [µg/mL]	further results
O=C(CCCOc1ccc(CN2CCN(CC(O)(Cn3cncn3)c3ccc(F)cc3F)CC2)cc1)NO (centres undefined)	> 64	4 (≈ 7.54 µM)	16 (≈ 30.2 µM)	8 (≈ 15.1 µM)	32 (≈ 60.3 µM)	8 (≈ 15.1 µM)	8 (≈ 15.1 µM)	4 (≈ 7.54 µM)	4 (≈ 7.54 µM)	
O=C(CCCCOc1ccc(CN2CCN(CC(O)(Cn3cncn3)c3ccc(F)cc3F)CC2)cc1)NO (centres undefined)	> 64	4 (≈ 7.34 µM)	32 (≈ 58.8 µM)	8 (≈ 14.7 µM)	> 64	8 (≈ 14.7 µM)	4 (≈ 7.34 µM)	2 (≈ 3.67 µM)	1 (≈ 1.84 µM)	
O=C(CCCCCCOc1ccc(CN2CCN(CC(O)(Cn3cncn3)c3ccc(F)cc3F)CC2)cc1)NO (centres undefined)	32 (≈ 55.9 µM)	0.5 (≈ 0.873 µM)	8 (≈ 14 µM)	0.5 (≈ 0.873 µM)	32 (≈ 55.9 µM)	16 (≈ 27.9 µM)	1 (≈ 1.75 µM)	2 (≈ 3.49 µM)	1 (≈ 1.75 µM)	
O=C(CCCCCCC(=O)Nc1ccccc1)NO [VORINOSTAT]										IC50 [10]: 3.56 µM
O=C(Cc1ccc(OCCCOc2ccc(CN3CCN(CC(O)(Cn4cncn4)c4ccc(F)cc4F)CC3)cc2)cc1)NO (centres undefined)	> 64	32 (≈ 50.3 µM)	32 (≈ 50.3 µM)	4 (≈ 6.28 µM)	> 64	32 (≈ 50.3 µM)	4 (≈ 6.28 µM)	2 (≈ 3.14 µM)	4 (≈ 6.28 µM)	
O=C(NO)c1ccc(CCCCn2ncn(-c3ccc(CN4CCN(CC(O)(Cn5cncn5)c5ccc(F)cc5F)CC4)cc3)c2=O)cc1 (centres undefined)	> 64	> 64	> 64	8 (≈ 11.6 µM)	> 64	> 64	16 (≈ 23.3 µM)	> 64	> 64	
O=C(Cc1ccc(OCCCCN2CCN(CC(O)(Cn3cncn3)c3ccc(F)cc3F)CC2)cc1)NO (centres undefined)	> 64	> 64	> 64	32 (≈ 58.8 µM)	> 64	32 (≈ 58.8 µM)	> 64	32 (≈ 58.8 µM)	> 64	
CCC(C)n1ncn(-c2ccc(N3CCN(c4ccc(OCC5COC(Cn6cncn6)(c6ccc(Cl)cc6Cl)O5)cc4)CC3)cc2)c1=O (centres undefined) [ITRACONAZOLE]		> 64	> 64	0.125 (≈ 0.177 µM)		> 64	> 64	> 64	0.5 (≈ 0.709 µM)	
O=C(Cc1ccc(OCCCCCCN2CCN(CC(O)(Cn3cncn3)c3ccc(F)cc3F)CC2)cc1)NO (centres undefined)	16 (≈ 27.9 µM)	4 (≈ 6.98 µM)	16 (≈ 27.9 µM)	16 (≈ 27.9 µM)	16 (≈ 27.9 µM)	16 (≈ 27.9 µM)	4 (≈ 6.98 µM)	2 (≈ 3.49 µM)	16 (≈ 27.9 µM)	
O=C(CCCCCCn1ncn(-c2ccc(CN3CCN(CC(O)(Cn4cncn4)c4ccc(F)cc4F)CC3)cc2)c1=O)NO (centres undefined)	> 64	> 64		64 (≈ 100 µM)		> 64	32 (≈ 50 µM)	> 64	> 64	
C[C@@H](c1ncncc1F)[C@](O)(Cn1cncn1)c1ccc(F)cc1F [VORICONAZOLE]		> 64	> 64	0.0625 (≈ 0.179 µM)		> 64	> 64	> 64	< 0.125	
OC(Cn1cncn1)(Cn1cncn1)c1ccc(F)cc1F [FLUCONAZOLE]	> 64	> 64	> 64	2 (≈ 6.53 µM)	> 64	> 64	> 64	0.5 (≈ 1.63 µM)	0.5 (≈ 1.63 µM)	Activity (Candida tropicalis [11]): Active; inhibition (Cryptococcus neoformans [12]): inactive; inhibition (Candida tropicalis [13]): Active; Activity (Cryptococcus neoformans [14]): Active; Activity (Cryptococcus neoformans [15]): Active; inhibition (Cryptococcus neoformans [16]): Active; inhibition (Cryptococcus neoformans [17]): inactive; inhibition (Candida tropicalis [18]): Active; Activity (Candida tropicalis [19]): Active; inhibition (Cryptococcus neoformans [20]): Active; inhibition (Candida tropicalis [21]): Active
O=C(Cc1ccc(OCCCn2ncn(-c3ccc(CN4CCN(CC(O)(Cn5cncn5)c5ccc(F)cc5F)CC4)cc3)c2=O)cc1)NO (centres undefined)	32 (≈ 45.5 µM)	16 (≈ 22.7 µM)	4 (≈ 5.68 µM)	2 (≈ 2.84 µM)	32 (≈ 45.5 µM)	2 (≈ 2.84 µM)	2 (≈ 2.84 µM)	2 (≈ 2.84 µM)	2 (≈ 2.84 µM)	
O=C(Cc1ccc(OCCCCCN2CCN(CC(O)(Cn3cncn3)c3ccc(F)cc3F)CC2)cc1)NO (centres undefined)	> 64	> 64	> 64	32 (≈ 57.3 µM)	> 64	> 64	> 64	4 (≈ 7.16 µM)	32 (≈ 57.3 µM)	
O=C(CCCCCCCn1ncn(-c2ccc(CN3CCN(CC(O)(Cn4cncn4)c4ccc(F)cc4F)CC3)cc2)c1=O)NO (centres undefined)	> 64	> 64		32 (≈ 48.9 µM)		64 (≈ 97.9 µM)	64 (≈ 97.9 µM)	> 64	> 64	
O=C(CCCCCOc1ccc(CN2CCN(CC(O)(Cn3cncn3)c3ccc(F)cc3F)CC2)cc1)NO (centres undefined)	32 (≈ 57.3 µM)	1 (≈ 1.79 µM)	16 (≈ 28.6 µM)	8 (≈ 14.3 µM)	> 64	32 (≈ 57.3 µM)	2 (≈ 3.58 µM)	2 (≈ 3.58 µM)	1 (≈ 1.79 µM)	
